Experimental data as given in ChEMBL document CHEMBL3098041, “Synthesis and anticancer evaluation of 3-substituted quinolin-4-ones and 2,3-dihydroquinolin-4-ones” (Bioorg Med Chem, 2014).

Assays:
[1] = test system: MRC5; assay: Cytotoxicity against human MRC5 cells assessed as cell viability after 72 hrs by Alamar blue assay; assay type: cell-based; conditions: MRC5, 72 h
Method in brief: (§1)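 This was a dose–response Alamar Blue assay run in triplicate. Cells were kept in DMEM with 10% FBS (37 °C, 5% CO2, humidified). Log-phase cells were plated at a fixed density in 96-well plates and left to adhere for 24 h. Compound or vehicle was added to duplicate wells. After 72 h exposure, metabolic activity was measured by fluorescence (ex 555, em 585 nm).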

[2] = test system: A-431; assay: Cytotoxicity against human A431 cells assessed as cell viability at 25 uM after 72 hrs by Alamar blue assay; assay type: functional; conditions: A-431, 72 h, read-out: Activity
Method in brief: (§2)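 Cells were grown in DMEM with 10% FBS at 37 °C, 5% CO2, humidified. Log-phase cells were seeded in 96-well plates at a fixed density and allowed to adhere for 24 h. Compound or vehicle-only control was added to duplicate wells at one fixed concentration for 72 h. Alamar Blue fluorescence was read (ex 555, em 585 nm) as % viability (0% = total growth inhibition). Assays were run in triplicate.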

[3] = test system: HT-29; assay: Cytotoxicity against human HT-29 cells assessed as cell viability at 25 uM after 72 hrs by Alamar blue assay; assay type: functional; conditions: HT-29, 72 h, read-out: Activity; method in brief: as §2
[4] = test system: DU-145; assay: Cytotoxicity against human DU145 cells assessed as cell viability at 25 uM after 72 hrs by Alamar blue assay; assay type: functional; conditions: DU-145, 72 h, read-out: Activity; method in brief: as §2
[5] = test system: DU-145; assay: Cytotoxicity against human DU145 cells assessed as cell viability after 72 hrs by Alamar blue assay; assay type: functional, cell-based; conditions: DU-145, 72 h; method in brief: as §1
[6] = Cytotoxicity against human H460 cells assessed as cell viability after 72 hrs by Alamar blue assay; assay type: functional, cell-based; conditions: NCI-H460, 72 h; method in brief: as §1
[7] = Cytotoxicity against human H460 cells assessed as cell viability at 25 uM after 72 hrs by Alamar blue assay; assay type: functional; conditions: NCI-H460, 72 h, read-out: Activity; method in brief: as §2
[8] = test system: MCF7; assay: Cytotoxicity against human MCF7 cells assessed as cell viability after 72 hrs by Alamar blue assay; assay type: functional, cell-based; conditions: MCF7, 72 h; method in brief: as §1
[9] = test system: HT-29; assay: Cytotoxicity against human HT-29 cells assessed as cell viability after 72 hrs by Alamar blue assay; assay type: functional, cell-based; conditions: HT-29, 72 h; method in brief: as §1
[10] = test system: A-431; assay: Cytotoxicity against human A431 cells assessed as cell viability after 72 hrs by Alamar blue assay; assay type: functional, cell-based; conditions: A-431, 72 h; method in brief: as §1
[11] = test system: MCF7; assay: Cytotoxicity against human MCF7 cells assessed as cell viability at 25 uM after 72 hrs by Alamar blue assay; assay type: functional; conditions: MCF7, 72 h, read-out: Activity; method in brief: as §2

Compound | IC50 [1] [µM] | viability at 25 µM [2] [%] | viability at 25 µM [3] [%] | viability at 25 µM [4] [%] | IC50 [5] [µM] | IC50 [6] [µM] | viability at 25 µM [7] [%] | IC50 [8] [µM] | IC50 [9] [µM] | IC50 [10] [µM] | viability at 25 µM [11] [%]
COc1cc(O)c2c(=O)c(-c3cccc(Br)c3)c[nH]c2c1 | 6.7 | 1 | 14.1 | 10 | 9.5 | 9.2 | 2 | 21.9 | 3.6 | 5.5 | 
COc1cc(OC)c2c(=O)c(-c3cccc(Br)c3)c[nH]c2c1 |  | 66.5 | 37.8 | 71.8 |  |  | 43.9 |  |  |  | 
COc1ccc([C@H]2CNc3cc(OC)cc(OC)c3C2=O)cc1 |  | 89.6 | 106 | 91.1 |  |  | 94.3 |  |  |  | 85.1
COc1cc(OC)c2c(=O)c(-c3ccc(Br)cc3)c[nH]c2c1 |  | 69.1 | 26.2 | 74.8 |  |  | 33.5 |  |  |  | 35.3
COc1cc(O)c2c(=O)c(-c3ccc(F)cc3)c[nH]c2c1 |  | 71.4 | 31.2 | 43.4 |  |  | 38.9 |  |  |  | 
COc1cc(OC)c2c(=O)c(-c3ccc(C)cc3)c[nH]c2c1 |  | 89.9 | 102 | 76.6 |  |  | 53.8 |  |  |  | 
COc1ccc(C2CNc3cc(OC)cc(O)c3C2=O)cc1 (stereo not given) |  | 108 | 97.3 | 106 |  |  | 94.1 |  |  |  | 85.7
COc1cc(O)c2c(c1)NCC(c1ccccc1)C2=O (stereo not given) |  | 90.8 | 90.8 | 81.6 |  |  | 78 |  |  |  | 83.2
COc1cc(O)c2c(=O)c(-c3ccc(Br)cc3)c[nH]c2c1 |  | 104 | 29.2 | 73.5 |  |  | 65.5 |  |  |  | 52.6
O=C1c2c(O)cc(O)cc2NCC1c1ccccc1 (stereo not given) |  | 98.5 | 98.5 | 83.1 |  |  | 74.5 |  |  |  | 121
COc1cc2c(c(OC)c1)C(=O)[C@@H](c1ccccc1)CN2 |  | 98.3 | 98.8 | 95.4 |  |  | 87.6 |  |  |  | 83.6
COc1cc(OC)c2c(=O)c(-c3ccc(F)cc3)c[nH]c2c1 |  | 103 | 114 | 88.7 |  |  | 86 |  |  |  | 
COc1cc(O)c2c(=O)c(-c3ccc(C)cc3)c[nH]c2c1 |  | 76.5 | 29.6 | 85.1 |  |  | 50.7 |  |  |  | 
